{"source": "ChEMBL document CHEMBL3259628", "about": "“Discovery of novel 2-((pyridin-3-yloxy)methyl)piperazines as α7 nicotinic acetylcholine receptor modulators for the treatment of inflammatory disorders” (J Med Chem, 2014)", "key": {"[1]": {"assay": "Cmax in mouse at 5 mg/kg, po", "type": "ADME, organism-based", "parameters": "dose 5 mg/kg, route oral", "conditions": "in vivo"}, "Mus musculus [2]": {"system": "Mus musculus", "assay": "(§1) Antiinflammatory activity against ovalbumin-induced allergic lung inflammation BALB/c mouse model assessed as reduction in neutrophils in brochoalveolar lavage fluid at 1 mg/kg, po qd administered on day 29 to 31 post ovalbumin challenge measured 8 hrs post last challenge relative to vehicle-treated control", "type": "functional", "conditions": "Bronchoalveolar lavage", "in_short": "(§2)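 Balb/c mice sensitized with ovalbumin by IP injection on days 1 and 14, then challenged intranasally with 100 μg ovalbumin on days 29, 30 and 31. Compound in saline given orally starting 30 min before each challenge; groups of six mice. Sham groups were saline-sensitized and allergen-challenged. BAL taken 8 h after the last challenge, with differential cell counts on slides.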"}, "Mus musculus [3]": {"system": "Mus musculus", "assay": "as §1, with “total blood cells” for “neutrophils”", "type": "functional", "in_short": "as §2"}, "[4]": {"target": "T1, Neuronal acetylcholine receptor subunit alpha-7 (Homo sapiens, UniProt P36544)", "T1 sequence (P36544 whole entry)": "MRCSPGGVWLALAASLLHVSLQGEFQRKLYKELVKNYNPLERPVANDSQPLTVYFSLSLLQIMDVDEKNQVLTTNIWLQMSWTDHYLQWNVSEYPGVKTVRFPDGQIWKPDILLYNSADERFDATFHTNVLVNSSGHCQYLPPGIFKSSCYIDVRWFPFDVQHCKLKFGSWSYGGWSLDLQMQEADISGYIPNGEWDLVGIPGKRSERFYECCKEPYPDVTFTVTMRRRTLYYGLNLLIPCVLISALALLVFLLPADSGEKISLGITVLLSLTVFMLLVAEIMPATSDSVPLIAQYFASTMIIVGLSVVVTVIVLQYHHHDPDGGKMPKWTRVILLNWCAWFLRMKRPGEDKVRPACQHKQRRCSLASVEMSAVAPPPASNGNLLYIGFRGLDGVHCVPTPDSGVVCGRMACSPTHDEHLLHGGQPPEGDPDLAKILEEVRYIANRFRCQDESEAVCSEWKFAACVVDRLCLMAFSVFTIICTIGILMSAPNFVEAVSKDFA", "conditions": "300 uM"}, "Mus musculus [5]": {"system": "Mus musculus", "assay": "as §1, with “in total blood cells” for “in neutrophils”, “at 5” for “at 1”", "type": "functional", "in_short": "as §2"}, "Mus musculus [6]": {"system": "Mus musculus", "assay": "as §1, with “at 5” for “at 1”", "type": "functional", "conditions": "Bronchoalveolar lavage", "in_short": "as §2"}, "CYP2D6": {"target": "CYP2D6 (Homo sapiens, UniProt P10635)", "sequence (P10635 whole entry, canonical isoform)": "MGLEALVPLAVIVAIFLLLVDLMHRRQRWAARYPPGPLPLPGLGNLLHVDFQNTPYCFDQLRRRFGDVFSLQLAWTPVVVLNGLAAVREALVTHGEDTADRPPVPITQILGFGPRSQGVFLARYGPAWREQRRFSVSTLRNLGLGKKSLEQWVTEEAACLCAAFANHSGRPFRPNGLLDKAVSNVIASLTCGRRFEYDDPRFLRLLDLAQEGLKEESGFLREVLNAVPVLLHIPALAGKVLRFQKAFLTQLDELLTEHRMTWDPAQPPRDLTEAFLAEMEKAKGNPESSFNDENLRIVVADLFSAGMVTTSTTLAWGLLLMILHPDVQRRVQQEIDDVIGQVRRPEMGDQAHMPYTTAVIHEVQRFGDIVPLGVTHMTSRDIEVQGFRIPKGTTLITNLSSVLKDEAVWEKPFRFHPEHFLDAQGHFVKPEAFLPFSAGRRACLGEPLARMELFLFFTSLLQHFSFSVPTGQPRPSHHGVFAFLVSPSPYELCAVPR", "assay": "Inhibition of CYP2D6 (unknown origin) at 10 uM", "type": "ADME", "in_short": "(§3)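 Each of five Cyp isoforms assayed with single probe substrates rather than a substrate cocktail. Run in duplicate at Cerep. IC50 lines come from a 5-concentration titration curve.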"}, "[7]": {"assay": "Half life in mouse at 1 mg/kg, iv", "type": "ADME, organism-based", "parameters": "dose 1 mg/kg, route intravenous", "conditions": "in vivo"}, "[8]": {"target": "T2, Neuronal acetylcholine receptor; alpha4/beta2 (Homo sapiens, UniProt P17787+P43681)", "assay": "Inhibition of human alpha4beta2 nAChR by binding assay"}, "[9]": {"target": "Neuronal acetylcholine receptor subunit alpha-7 (Rattus norvegicus, UniProt Q05941)", "sequence (Q05941 whole entry)": "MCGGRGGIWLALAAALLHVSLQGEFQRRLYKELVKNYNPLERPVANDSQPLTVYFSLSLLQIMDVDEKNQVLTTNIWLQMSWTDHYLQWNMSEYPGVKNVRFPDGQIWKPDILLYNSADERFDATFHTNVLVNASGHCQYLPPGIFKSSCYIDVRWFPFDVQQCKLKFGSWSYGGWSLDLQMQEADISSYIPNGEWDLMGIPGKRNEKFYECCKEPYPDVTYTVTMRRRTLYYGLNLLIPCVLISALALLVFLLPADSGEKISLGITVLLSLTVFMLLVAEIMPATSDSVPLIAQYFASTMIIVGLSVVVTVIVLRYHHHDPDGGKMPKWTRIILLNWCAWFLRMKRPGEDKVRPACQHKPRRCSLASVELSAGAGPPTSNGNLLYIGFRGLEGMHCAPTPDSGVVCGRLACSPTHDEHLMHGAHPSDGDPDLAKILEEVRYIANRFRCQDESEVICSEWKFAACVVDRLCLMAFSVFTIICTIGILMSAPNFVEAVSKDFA", "assay": "Inhibition of biotinylated alpha-bungarotoxin binding to alpha7 nAChR in rat PC12 cells by FACS analysis", "type": "cell-based, PC-12", "in_short": "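Rat PC12 cells in binding buffer (PBS, 1.0% FBS, 0.02% sodium azide), 0.1% DMSO; biotinylated α-bungarotoxin 10 nM final, 1 h at room temperature; nonspecific binding defined with 1.5 μM unlabeled toxin. After washing, phycoerythrin-streptavidin 1.0 μg/mL final, 15 min in the dark; read by FACS. Screened at 10 and 1 μM, then eight-point 3-fold dilution IC50; mean of two or more experiments.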"}, "[10]": {"target": "Acetylcholine receptor; alpha1/beta1/delta/gamma (Homo sapiens) (UniProt P02708+P07510+P11230+Q07001)", "assay": "Inhibition of alpha1beta1gammadelta nAChR (unknown origin) at 10 uM", "type": "protein-complex assay", "in_short": "(§4)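 Receptor, ion channel and transporter binding panel run at Cerep in duplicate. Percent inhibition measured at 10 μM compound.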"}, "[11]": {"assay": "Half life in mouse at 5 mg/kg, po", "type": "ADME, organism-based", "parameters": "dose 5 mg/kg, route oral", "conditions": "in vivo"}, "CYP2C19": {"target": "CYP2C19 (Homo sapiens, UniProt P33261)", "sequence (P33261 whole entry)": "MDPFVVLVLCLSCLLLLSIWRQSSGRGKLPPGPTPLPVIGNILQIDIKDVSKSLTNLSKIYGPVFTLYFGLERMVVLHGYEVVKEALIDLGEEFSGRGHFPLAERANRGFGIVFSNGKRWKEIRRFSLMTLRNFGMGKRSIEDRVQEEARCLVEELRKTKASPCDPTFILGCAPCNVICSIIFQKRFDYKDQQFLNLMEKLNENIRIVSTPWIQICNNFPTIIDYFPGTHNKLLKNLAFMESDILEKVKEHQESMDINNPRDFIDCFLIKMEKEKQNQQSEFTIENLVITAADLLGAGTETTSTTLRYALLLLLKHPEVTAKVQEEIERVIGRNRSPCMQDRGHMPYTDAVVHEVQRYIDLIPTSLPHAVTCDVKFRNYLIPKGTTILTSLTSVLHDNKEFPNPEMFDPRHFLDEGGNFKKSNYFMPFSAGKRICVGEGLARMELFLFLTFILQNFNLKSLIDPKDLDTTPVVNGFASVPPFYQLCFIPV", "assay": "Inhibition of CYP2C19 (unknown origin) at 10 uM", "type": "ADME", "in_short": "as §3"}, "[12]": {"target": "T3, 5-hydroxytryptamine receptor 3A (Homo sapiens) (UniProt P46098)", "T3 sequence (whole entry)": "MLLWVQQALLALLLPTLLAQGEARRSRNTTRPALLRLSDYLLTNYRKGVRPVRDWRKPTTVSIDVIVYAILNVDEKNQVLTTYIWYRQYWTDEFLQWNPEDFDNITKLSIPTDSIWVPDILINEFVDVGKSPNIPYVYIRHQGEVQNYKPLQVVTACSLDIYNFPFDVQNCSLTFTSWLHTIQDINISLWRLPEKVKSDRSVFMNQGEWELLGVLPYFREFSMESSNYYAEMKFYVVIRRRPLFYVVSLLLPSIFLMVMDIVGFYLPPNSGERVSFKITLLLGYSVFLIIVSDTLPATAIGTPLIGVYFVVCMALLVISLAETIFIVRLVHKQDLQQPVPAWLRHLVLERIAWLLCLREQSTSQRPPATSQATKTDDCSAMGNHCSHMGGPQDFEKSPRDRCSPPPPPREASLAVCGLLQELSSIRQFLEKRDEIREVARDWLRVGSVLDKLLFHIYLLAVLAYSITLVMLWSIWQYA", "assay": "Inhibition of 5-HT3 receptor (unknown origin) at 10 uM", "in_short": "as §4"}, "Mus musculus [13]": {"system": "Mus musculus", "assay": "as §1, with “in eosinophils” for “in neutrophils”, “at 5” for “at 1”", "type": "functional, organism-based", "parameters": "dose 5 mg/kg", "in_short": "as §2"}, "[14]": {"assay": "Oral bioavailability in mouse at 5 mg/kg", "type": "ADME, organism-based", "conditions": "in vivo"}, "Mus musculus [15]": {"system": "Mus musculus", "assay": "as §1, with “eosinophils” for “neutrophils”", "type": "functional", "in_short": "as §2"}, "CYP1A2": {"target": "T4, CYP1A2 (Homo sapiens, UniProt P05177)", "T4 sequence (P05177 whole entry)": "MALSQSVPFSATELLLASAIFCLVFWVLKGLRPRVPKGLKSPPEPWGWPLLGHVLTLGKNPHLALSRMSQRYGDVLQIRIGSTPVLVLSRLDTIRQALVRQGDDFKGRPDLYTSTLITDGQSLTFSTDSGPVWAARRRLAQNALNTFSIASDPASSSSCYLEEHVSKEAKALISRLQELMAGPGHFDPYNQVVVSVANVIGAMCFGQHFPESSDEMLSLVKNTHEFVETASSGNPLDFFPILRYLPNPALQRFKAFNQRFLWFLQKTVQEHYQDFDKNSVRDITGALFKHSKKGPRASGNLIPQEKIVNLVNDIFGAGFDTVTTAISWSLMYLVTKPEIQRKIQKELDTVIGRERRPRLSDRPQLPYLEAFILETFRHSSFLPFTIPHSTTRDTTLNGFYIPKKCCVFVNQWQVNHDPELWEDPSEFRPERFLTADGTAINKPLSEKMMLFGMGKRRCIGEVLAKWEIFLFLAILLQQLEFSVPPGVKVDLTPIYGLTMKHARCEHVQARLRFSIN", "assay": "Inhibition of CYP1A2 (unknown origin) at 10 uM", "type": "ADME", "in_short": "as §3"}, "[16]": {"target": "Adenosine receptor A2a (Homo sapiens) (UniProt P29274)", "sequence (P29274 whole entry)": "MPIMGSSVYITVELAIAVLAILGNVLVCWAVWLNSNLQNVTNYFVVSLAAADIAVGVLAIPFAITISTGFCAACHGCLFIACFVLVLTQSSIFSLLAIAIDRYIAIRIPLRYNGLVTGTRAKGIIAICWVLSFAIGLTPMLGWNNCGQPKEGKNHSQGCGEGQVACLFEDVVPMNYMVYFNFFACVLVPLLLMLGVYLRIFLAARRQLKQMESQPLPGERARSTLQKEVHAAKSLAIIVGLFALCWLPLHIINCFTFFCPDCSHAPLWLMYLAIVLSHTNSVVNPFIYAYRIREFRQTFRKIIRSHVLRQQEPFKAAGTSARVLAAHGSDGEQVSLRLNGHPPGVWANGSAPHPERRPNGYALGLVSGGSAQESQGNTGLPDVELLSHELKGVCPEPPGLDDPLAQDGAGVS", "assay": "Inhibition of adenosine A2a receptor (unknown origin) at 10 uM", "in_short": "as §4"}, "CYP3A4": {"target": "CYP3A4 (Homo sapiens, UniProt P08684)", "sequence (P08684 whole entry)": "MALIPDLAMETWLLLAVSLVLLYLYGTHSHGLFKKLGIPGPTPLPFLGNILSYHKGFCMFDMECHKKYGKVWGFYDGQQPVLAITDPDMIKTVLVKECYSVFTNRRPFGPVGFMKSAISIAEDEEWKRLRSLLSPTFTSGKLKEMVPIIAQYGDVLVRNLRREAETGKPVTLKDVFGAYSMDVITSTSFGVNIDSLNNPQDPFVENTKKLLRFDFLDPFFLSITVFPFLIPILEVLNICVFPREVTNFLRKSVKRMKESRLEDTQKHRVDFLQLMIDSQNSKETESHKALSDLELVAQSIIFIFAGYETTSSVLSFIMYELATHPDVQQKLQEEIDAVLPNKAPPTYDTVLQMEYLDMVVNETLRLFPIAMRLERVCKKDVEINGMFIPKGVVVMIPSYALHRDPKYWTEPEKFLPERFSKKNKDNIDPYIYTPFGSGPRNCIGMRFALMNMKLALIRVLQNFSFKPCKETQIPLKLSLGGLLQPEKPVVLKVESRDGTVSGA", "assay": "Inhibition of CYP3A4 (unknown origin) at 10 uM", "type": "ADME", "in_short": "as §3"}, "[17]": {"target": "T1, Neuronal acetylcholine receptor subunit alpha-7", "assay": "Agonist activity at human alpha7 nAChR expressed in Xenopus oocytes by voltage clamp method", "type": "cell-based"}, "[18]": {"target": "T2, Neuronal acetylcholine receptor; alpha4/beta2", "assay": "Agonist activity at human alpha4beta2 nAChR expressed in Xenopus oocytes by voltage clamp method", "type": "cell-based"}, "[19]": {"assay": "Clearance in mouse at 1 mg/kg, iv", "type": "ADME, organism-based", "parameters": "dose 1 mg/kg, route intravenous", "conditions": "in vivo"}, "CYP2C9": {"target": "CYP2C9 (Homo sapiens, UniProt P11712)", "sequence (P11712 whole entry)": "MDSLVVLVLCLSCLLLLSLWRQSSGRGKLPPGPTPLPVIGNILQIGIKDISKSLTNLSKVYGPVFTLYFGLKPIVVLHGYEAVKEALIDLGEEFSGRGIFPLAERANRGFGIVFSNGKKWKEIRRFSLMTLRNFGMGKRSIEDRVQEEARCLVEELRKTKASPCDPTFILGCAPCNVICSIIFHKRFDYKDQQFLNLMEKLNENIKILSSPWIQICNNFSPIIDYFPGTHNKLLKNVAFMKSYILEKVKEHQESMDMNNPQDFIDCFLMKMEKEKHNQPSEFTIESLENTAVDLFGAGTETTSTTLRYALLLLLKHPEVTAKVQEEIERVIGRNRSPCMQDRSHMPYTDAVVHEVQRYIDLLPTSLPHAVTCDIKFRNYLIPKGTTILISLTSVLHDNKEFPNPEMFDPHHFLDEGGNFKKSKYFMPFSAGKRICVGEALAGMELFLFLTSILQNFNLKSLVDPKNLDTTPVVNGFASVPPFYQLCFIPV", "assay": "Inhibition of CYP2C9 (unknown origin) at 10 uM", "type": "ADME", "in_short": "as §3"}, "hERG (KCNH2)": {"target": "hERG (KCNH2) (Homo sapiens, UniProt Q12809)", "sequence (Q12809 whole entry)": "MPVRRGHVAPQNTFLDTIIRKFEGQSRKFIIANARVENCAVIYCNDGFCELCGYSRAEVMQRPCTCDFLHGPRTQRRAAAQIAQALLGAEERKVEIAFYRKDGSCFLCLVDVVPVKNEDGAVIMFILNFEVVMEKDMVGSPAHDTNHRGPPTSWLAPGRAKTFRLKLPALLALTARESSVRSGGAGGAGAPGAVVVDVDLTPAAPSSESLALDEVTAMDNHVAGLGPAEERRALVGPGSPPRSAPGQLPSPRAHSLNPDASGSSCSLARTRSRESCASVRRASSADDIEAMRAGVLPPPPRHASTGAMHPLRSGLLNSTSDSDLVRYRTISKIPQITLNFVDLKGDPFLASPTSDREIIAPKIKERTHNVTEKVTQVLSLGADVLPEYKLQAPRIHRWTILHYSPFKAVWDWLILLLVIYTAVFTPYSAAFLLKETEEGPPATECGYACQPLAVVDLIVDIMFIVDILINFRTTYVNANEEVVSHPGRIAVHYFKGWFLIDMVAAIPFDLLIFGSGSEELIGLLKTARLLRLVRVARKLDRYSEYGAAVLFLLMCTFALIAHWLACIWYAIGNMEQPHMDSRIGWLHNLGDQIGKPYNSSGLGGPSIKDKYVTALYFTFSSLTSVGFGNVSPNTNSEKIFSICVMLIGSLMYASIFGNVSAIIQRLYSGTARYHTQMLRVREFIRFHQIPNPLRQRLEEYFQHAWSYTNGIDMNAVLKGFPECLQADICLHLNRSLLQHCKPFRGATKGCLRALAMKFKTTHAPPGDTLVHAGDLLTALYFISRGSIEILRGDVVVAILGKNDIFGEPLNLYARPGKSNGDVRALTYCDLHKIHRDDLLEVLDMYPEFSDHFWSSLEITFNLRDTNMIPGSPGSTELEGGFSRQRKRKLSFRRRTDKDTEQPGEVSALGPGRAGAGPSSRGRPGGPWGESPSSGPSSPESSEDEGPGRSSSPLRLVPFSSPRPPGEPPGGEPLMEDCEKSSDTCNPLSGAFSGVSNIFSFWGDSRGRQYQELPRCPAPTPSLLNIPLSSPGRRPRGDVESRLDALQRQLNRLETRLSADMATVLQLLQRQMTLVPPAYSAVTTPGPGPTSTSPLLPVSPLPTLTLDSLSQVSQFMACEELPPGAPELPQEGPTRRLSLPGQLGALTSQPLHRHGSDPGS", "assay": "Inhibition of human ERG at 1 uM by whole-cell voltage clamp assay"}, "[20]": {"target": "T2, Neuronal acetylcholine receptor; alpha4/beta2", "assay": "Inhibition of human alpha4beta2 nAChR at 10 uM by binding assay"}, "Mus musculus [21]": {"system": "Mus musculus", "assay": "as §1, with “in total blood cells” for “in neutrophils”, “at 10” for “at 1”, “po bid” for “po qd”", "type": "functional, organism-based", "parameters": "dose 10 mg/kg", "in_short": "as §2"}, "Mus musculus [22]": {"system": "Mus musculus", "assay": "as §1, with “at 10” for “at 1”, “po bid” for “po qd”", "type": "functional, organism-based", "parameters": "dose 10 mg/kg", "conditions": "Bronchoalveolar lavage", "in_short": "as §2"}, "Mus musculus [23]": {"system": "Mus musculus", "assay": "as §1, with “in eosinophils” for “in neutrophils”, “at 10” for “at 1”, “po bid” for “po qd”", "type": "functional, organism-based", "parameters": "dose 10 mg/kg", "in_short": "as §2"}}, "note": "Calls of active or inactive are those of the source. No cut-off for these calls is given here.", "data": [{"molecule": "Cl.c1cncc(OC[C@H]2CNCCN2c2nc3ncccc3o2)c1", "values": [{"measurement": "Cmax", "setting": "[1]", "result": 2.53, "unit": "µM"}, {"measurement": "inhibition in vivo at 1 mg/kg", "setting": "Mus musculus [2]", "result": 90, "unit": "%"}, {"measurement": "inhibition in vivo at 1 mg/kg", "setting": "Mus musculus [3]", "result": 60, "unit": "%"}, {"measurement": "Emax", "setting": "[4]", "result": 85, "unit": "%"}, {"measurement": "inhibition in vivo at 5 mg/kg", "setting": "Mus musculus [5]", "result": 60, "unit": "%"}, {"measurement": "inhibition in vivo at 5 mg/kg", "setting": "Mus musculus [6]", "result": 78, "unit": "%"}, {"measurement": "inhibition at 10 µM", "setting": "CYP2D6", "result": 1, "unit": "%"}, {"measurement": "half-life", "setting": "[7]", "result": 19, "unit": "min"}, {"measurement": "IC50", "setting": "[8]", "result": 0.058, "unit": "µM"}, {"measurement": "IC50", "setting": "[9]", "result": 0.0055, "unit": "µM"}, {"measurement": "inhibition", "setting": "[10]", "result": 1, "unit": "%"}, {"measurement": "half-life", "setting": "[11]", "result": 98, "unit": "min"}, {"measurement": "inhibition at 10 µM", "setting": "CYP2C19", "result": 9, "unit": "%"}, {"measurement": "inhibition", "setting": "[12]", "result": 43, "unit": "%"}, {"measurement": "inhibition", "setting": "Mus musculus [13]", "result": "inactive"}, {"measurement": "bioavailability", "setting": "[14]", "result": 50, "unit": "%"}, {"measurement": "inhibition in vivo at 1 mg/kg", "setting": "Mus musculus [15]", "result": 64, "unit": "%"}, {"measurement": "inhibition at 10 µM", "setting": "CYP1A2", "result": 25, "unit": "%"}, {"measurement": "inhibition", "setting": "[16]", "result": 50, "unit": "%"}, {"measurement": "inhibition at 10 µM", "setting": "CYP3A4", "result": 5, "unit": "%"}, {"measurement": "EC50", "setting": "[17]", "result": 0.2, "unit": "µM"}, {"measurement": "Activity", "setting": "[18]", "result": "inactive"}, {"measurement": "clearance", "setting": "[19]", "result": 4.32, "unit": "L/h/kg"}, {"measurement": "inhibition at 10 µM", "setting": "CYP2C9", "result": 22, "unit": "%"}]}, {"molecule": "COc1ccc(NC(=O)N2CCNCC2COc2cccnc2)cc1", "note": "(racemic)", "values": [{"measurement": "inhibition at 10 µM", "setting": "CYP2D6", "result": 0, "unit": "%"}, {"measurement": "IC50", "setting": "[9]", "result": 0.06, "unit": "µM"}, {"measurement": "inhibition", "setting": "[10]", "result": -8, "unit": "%"}, {"measurement": "inhibition at 10 µM", "setting": "CYP2C19", "result": 17, "unit": "%"}, {"measurement": "inhibition", "setting": "[12]", "result": 23, "unit": "%"}, {"measurement": "inhibition at 10 µM", "setting": "CYP1A2", "result": 11, "unit": "%"}, {"measurement": "inhibition at 10 µM", "setting": "CYP3A4", "result": 7, "unit": "%"}, {"measurement": "inhibition at 1 µM", "setting": "hERG (KCNH2)", "result": 15, "unit": "%"}, {"measurement": "inhibition", "setting": "[20]", "result": 33, "unit": "%"}, {"measurement": "inhibition", "setting": "Mus musculus [21]", "result": "Active"}, {"measurement": "inhibition", "setting": "Mus musculus [22]", "result": "Active"}, {"measurement": "inhibition", "setting": "Mus musculus [23]", "result": "Active"}, {"measurement": "inhibition at 10 µM", "setting": "CYP2C9", "result": 14, "unit": "%"}]}]}
